Experimental data: ChEMBL document CHEMBL1221374, “Synthesis, proapoptotic screening, and structure-activity relationships of novel aza-lupane triterpenoids” (Bioorg Med Chem Lett, 2010)

Tests used:
[1] = system: SK-MEL-2; test: Cytotoxicity against human SK-MEL-2 cells after 72 hrs by MTS assay; format: functional, cell-based; conditions: SK-MEL-2, 72 h
Outline: (§1)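 Cells (1 × 10^4/well) seeded the evening before. Compounds were taken from 10 mM DMSO stock into growth medium and tested at 2, 10, 25, 50 and 75 µM, four wells each, with DMSO-matched controls. Exposure was 72 h, then MTS reagent for 1.5-4 h at 37 °C, and formazan A490 was read against DMSO-treated cells. IC50 is the mean of four wells from one experiment, or of three experiments where stated.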

[2] = system: A-375; test: Cytotoxicity against human A375 cells after 72 hrs by MTS assay; format: functional, cell-based; conditions: A-375, 72 h; outline: as §1
[3] = system: Daoy; test: Cytotoxicity against human DaOY cells after 72 hrs by MTS assay; format: functional, cell-based; outline: as §1
[4] = Cytotoxicity against human LN229 cells after 72 hrs by MTS assay; format: functional, cell-based; conditions: LN-229, 72 h; outline: as §1
[5] = system: HT-29; test: Cytotoxicity against human HT-29 cells after 72 hrs by MTS assay; format: functional, cell-based; conditions: HT-29, 72 h; outline: as §1
[6] = system: MCF7; test: Cytotoxicity against human MCF7 cells after 72 hrs by MTS assay; format: functional, cell-based; conditions: MCF7, 72 h; outline: as §1
[7] = system: OVCAR-3; test: Cytotoxicity against human OVCAR-3 cells after 120 hrs by MTS assay; conditions: OVCAR-3, 120 h
[8] = system: SK-MEL-2 (Homo sapiens); test: Induction of apoptosis in human SK-MEL-2 cells assessed as necrotic cells at 7.5 uM after 16 hrs by annexin assay
[9] = system: SK-MEL-2 (Homo sapiens); test: Induction of apoptosis in human SK-MEL-2 cells assessed as apoptotic cells at 7.5 uM after 16 hrs by annexin assay

Row | Structure (SMILES) | IC50 [1] [nM] | IC50 [2] [nM] | IC50 [3] [nM] | IC50 [4] [nM] | IC50 [5] [nM] | IC50 [6] [nM] | IC50 [7] [nM] | Activity [8] [%] | Activity [9] [%]
1 | C=C(CNCCO)[C@@H]1CC[C@]2(CO)CC[C@]3(C)[C@H](CC[C@@H]4[C@@]5(C)CCC(NCCc6ccc(O)cc6)C(C)(C)[C@@H]5CC[C@]43C)[C@@H]12 (some centres not stated) | 5000 | 2000 | < 2000 | 14000 | < 2000 | 4000 | 40000 | < 15 | > 60
2 | C=C(CNCCc1ccc(O)cc1)[C@@H]1CC[C@]2(CO)CC[C@]3(C)[C@H](CC[C@@H]4[C@@]5(C)CCC(N)C(C)(C)[C@@H]5CC[C@]43C)[C@@H]12 (some centres not stated) | 3000 | < 2000 | < 2000 | < 2000 | 2000 | 5000 | – | < 15 | > 60
